Measurements as given in ChEMBL document CHEMBL4177648, “Benzofuran-dihydropyridine hybrids: A new class of potential bone anabolic agents” (Bioorg Med Chem, 2017).
pEC50: −log10 of the molar value. Calls of active or inactive are those of the source. The rule behind the calls is not given here.

Experiments:
[1] = tested on: Calvarial osteoblast; experiment: Anabolic activity in rat calvarial osteoblasts assessed as induction of alkaline phosphatase activity at 1 pM after 48 hrs in presence of beta-glycerophosphate and ascorbic acid by p-nitrophenyl phosphate substrate based assay (reference value: 1 to 1.21); type: functional
[2] = tested on: Calvarial osteoblast; experiment: Anabolic activity in rat calvarial osteoblasts assessed as induction of alkaline phosphatase activity at 100 pM after 48 hrs in presence of beta-glycerophosphate and ascorbic acid by p-nitrophenyl phosphate substrate based assay (reference value: 1 to 1.21); type: functional
[3] = tested on: Calvarial osteoblast; experiment: Anabolic activity in rat calvarial osteoblasts assessed as induction of alkaline phosphatase activity at 10 nM after 48 hrs in presence of beta-glycerophosphate and ascorbic acid by p-nitrophenyl phosphate substrate based assay (reference value: 1 to 1.21); type: functional
[4] = tested on: Calvarial osteoblast; experiment: Anabolic activity in rat calvarial osteoblasts assessed as induction of alkaline phosphatase activity at 1 uM after 48 hrs in presence of beta-glycerophosphate and ascorbic acid by p-nitrophenyl phosphate substrate based assay (reference value: 1 to 1.21); type: functional
[5] = tested on: Calvarial osteoblast; experiment: Anabolic activity in rat calvarial osteoblasts assessed as induction of alkaline phosphatase activity at 100 uM after 48 hrs in presence of beta-glycerophosphate and ascorbic acid by p-nitrophenyl phosphate substrate based assay (reference value: 1 to 1.21); type: functional
[6] = tested on: Calvarial osteoblast; experiment: Induction of mineralization in rat calvarial osteoblasts at 1 uM after 21 days by Alizarin-red dye based assay; type: functional, cell-based
How it was run: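 Rat pup calvarial osteoblasts were seeded at 1×10^4 cells/well in differentiation medium with compound. Medium was changed every other day for 21 days. Cells were fixed in 4% paraformaldehyde and stained with 40 mM Alizarin red (pH 4.5). Stain was extracted with 10% acetic acid, heated to 85 °C, and neutralised with NH4OH. Absorbance was read at 405 nm.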

[7] = tested on: Calvarial osteoblast; experiment: Upregulation of ALP mRNA levels in rat calvarial osteoblasts at 1 uM after 48 hrs by qRT-PCR analysis relative to control; type: functional
How it was run: (§1)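 Rat pup calvarial osteoblasts were treated for 48 h with compound. Total RNA was extracted with TRIzol and checked by A260 and A260/A280. qRT-PCR used 45 cycles (94 °C, 62 °C, 72 °C steps) and was normalised to GAPDH. Fold change is over untreated cells; n=5, mean ± SEM.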

[8] = tested on: Calvarial osteoblast; experiment: Upregulation of Osx mRNA levels in rat calvarial osteoblasts at 1 uM after 48 hrs by qRT-PCR analysis relative to control; type: functional; how it was run: as §1
[9] = tested on: Calvarial osteoblast; experiment: Upregulation of Col1 mRNA levels in rat calvarial osteoblasts at 1 uM after 48 hrs by qRT-PCR analysis relative to control; type: functional; how it was run: as §1
[10] = tested on: Calvarial osteoblast; experiment: Upregulation of Runx2 mRNA levels in rat calvarial osteoblasts at 1 uM after 48 hrs by qRT-PCR analysis relative to control; type: functional; how it was run: as §1
[11] = tested on: Calvarial osteoblast; experiment: Upregulation of Bmp2 mRNA levels in rat calvarial osteoblasts at 1 uM after 48 hrs by qRT-PCR analysis relative to control; type: functional; how it was run: as §1
[12] = tested on: Calvarial osteoblast; experiment: Anabolic activity in rat calvarial osteoblasts assessed as induction of alkaline phosphatase activity after 48 hrs in presence of beta-glycerophosphate and ascorbic acid by p-nitrophenyl phosphate substrate based assay; type: functional, cell-based

| Structure (SMILES) | OD [1] | OD [2] | OD [3] | OD [4] | OD [5] | Activity [6] | fold change (FC) [7] | fold change (FC) [8] | fold change (FC) [9] | fold change (FC) [10] | fold change (FC) [11] | pEC50 [12] |
| --- | --- | --- | --- | --- | --- | --- | --- | --- | --- | --- | --- | --- |
| CCC(C)c1cc(C2C(C(=O)OC)=C(C)NC3=C2C(=O)CCC3)cc2cc(C(=O)c3ccc([N+](=O)[O-])cc3)oc12 (centres undefined) | 0.65 | 0.72 | 0.82 | 0.82 | 0.25 | – | – | – | – | – | – | – |
| CCOC(=O)C1=C(C)NC2=C(C(=O)CCC2)C1c1cc(CC)c2oc(C(=O)c3ccc(OC)cc3)cc2c1 (centres undefined) | 1.32 | 1.49 | 1.64 | 1.8 | 0.41 | Active | 2 - 5.5 | 2 - 5.5 | 2 - 5.5 | 2 - 5.5 | 2 - 5.5 | 5.00 |
| CCC(C)c1cc(C2C(C(=O)OC)=C(C)NC3=C2C(=O)CC(C)(C)C3)cc2cc(C(=O)c3ccc(C)cc3)oc12 (centres undefined) | 1.08 | 1.16 | 1.11 | 1.13 | 0.37 | – | – | – | – | – | – | – |
| CCOC(=O)C1=C(C)NC2=C(C(=O)CCC2)C1c1cc(C(C)CC)c2oc(C(=O)c3ccc([N+](=O)[O-])cc3)cc2c1 (centres undefined) | 1.12 | 0.82 | 0.89 | 0.69 | 0.37 | – | – | – | – | – | – | – |
| CCC(C)c1cc(C2C(C(=O)OC)=C(C)NC3=C2C(=O)CCC3)cc2cc(C(=O)c3ccc(Cl)cc3)oc12 (centres undefined) | 1.39 | 1.48 | 1.34 | 1.31 | 0.5 | – | – | – | – | – | – | – |
| COc1ccc(C(=O)c2cc3cc(C=O)cc(C(C)(C)C)c3o2)cc1 | 1.33 | 1.5 | 1.7 | 1.26 | 0.59 | – | – | – | – | – | – | – |
| CCC(C)c1cc(C=O)cc2cc(C(=O)c3ccc(OC)cc3)oc12 (centres undefined) | 1.35 | 1.49 | 1.59 | 1.21 | 0.58 | – | – | – | – | – | – | 8.00 |
| CCC(C)c1cc(C2C(C(=O)OC)=C(C)NC3=C2C(=O)CCC3)cc2cc(C(=O)c3ccc(OC)cc3)oc12 (centres undefined) | 1.37 | 1.34 | 1.09 | 1.34 | 0.37 | – | – | – | – | – | – | – |
| CCC(C)c1cc(C2C(C(=O)OC)=C(C)NC3=C2C(=O)CC(C)(C)C3)cc2cc(C(=O)c3ccc(Cl)cc3)oc12 (centres undefined) | 1.08 | 0.85 | 0.86 | 0.23 | 0.23 | – | – | – | – | – | – | – |
| CCc1cc(C=O)cc2cc(C(=O)c3ccc(OC)cc3)oc12 | 1.09 | 1.11 | 1.24 | 1.03 | 0.29 | – | – | – | – | – | – | – |
| CCOC(=O)C1=C(C)NC2=C(C(=O)CC(C)(C)C2)C1c1cc(CC)c2oc(C(=O)c3ccc(OC)cc3)cc2c1 (centres undefined) | 1.24 | 1.45 | 1.65 | 1.72 | 0.5 | – | – | – | – | – | – | – |
| CCC(C)c1cc(C2C(C(=O)OC)=C(C)NC3=C2C(=O)CC(C)(C)C3)cc2cc(C(=O)c3ccc([N+](=O)[O-])cc3)oc12 (centres undefined) | 0.98 | 1.03 | 1.06 | 0.76 | 0.3 | – | – | – | – | – | – | – |
| CCC(C)c1cc(C2C(C(=O)OC)=C(C)NC3=C2C(=O)CC(C)(C)C3)cc2cc(C(=O)c3ccc(OC)cc3)oc12 (centres undefined) | 0.97 | 0.64 | 1.14 | 1.26 | 0.29 | – | – | – | – | – | – | – |
| CCOC(=O)C1=C(C)NC2=C(C(=O)CCC2)C1c1cc(C(C)CC)c2oc(C(=O)c3ccc(Cl)cc3)cc2c1 (centres undefined) | 0.9 | 1.02 | 1.04 | 0.79 | 0.31 | – | – | – | – | – | – | – |
| CCC(C)c1cc(C=O)cc2cc(C(=O)c3ccc(Cl)cc3)oc12 (centres undefined) | 0.98 | 0.78 | 0.96 | 0.77 | 0.26 | – | – | – | – | – | – | – |
| CCc1cc(C2C(C(=O)OC)=C(C)NC3=C2C(=O)CC(C)(C)C3)cc2cc(C(=O)c3ccc(OC)cc3)oc12 (centres undefined) | 1.26 | 0.73 | 1.19 | 1.2 | 0.18 | – | – | – | – | – | – | – |
| CCOC(=O)C1=C(C)NC2=C(C(=O)CC(C)(C)C2)C1c1ccccc1 (centres undefined) | 1.03 | 1.41 | 1.41 | 1.23 | 0.58 | – | – | – | – | – | – | – |
| COC(=O)C1=C(C)NC2=C(C(=O)CCC2)C1c1cc(C(C)(C)C)c2oc(C(=O)c3ccc(OC)cc3)cc2c1 (centres undefined) | 1.19 | 1.01 | 1.07 | 1.17 | 0.32 | – | – | – | – | – | – | – |
| COC(=O)C1=C(C)NC2=C(C(=O)CC(C)(C)C2)C1c1cc(C(C)(C)C)c2oc(C(=O)c3ccc(OC)cc3)cc2c1 (centres undefined) | 0.79 | 1.15 | 1.1 | 1.25 | 0.36 | – | – | – | – | – | – | – |
| CCC(C)c1cc(C=O)cc2cc(C(=O)c3ccc([N+](=O)[O-])cc3)oc12 (centres undefined) | 1.04 | 0.66 | 0.73 | 1.08 | 0.31 | – | – | – | – | – | – | – |
| CCOC(=O)C1=C(C)NC2=C(C(=O)CC(C)(C)C2)C1c1cc(C(C)CC)c2oc(C(=O)c3ccc(OC)cc3)cc2c1 (centres undefined) | 1.08 | 0.82 | 1.3 | 1.13 | 0.51 | – | – | – | – | – | – | – |
| CCC(C)c1cc(C=O)cc2cc(C(=O)c3ccc(C)cc3)oc12 (centres undefined) | 1.23 | 1.16 | 1.41 | 1.42 | 0.3 | – | – | – | – | – | – | 7.50 |
| CCOC(=O)C1=C(C)NC2=C(C(=O)CCC2)C1c1ccccc1 (centres undefined) | 1.26 | 1.25 | 1.43 | 1.44 | 0.74 | – | – | – | – | – | – | – |
| CCC(C)c1cc(C2C(C(=O)OC)=C(C)NC3=C2C(=O)CCC3)cc2cc(C(=O)c3ccc(C)cc3)oc12 (centres undefined) | 0.99 | 1.12 | 1.17 | 0.84 | 0.25 | – | – | – | – | – | – | – |
| CCOC(=O)C1=C(C)NC2=C(C(=O)CC(C)(C)C2)C1c1cc(C(C)(C)C)c2oc(C(=O)c3ccc(OC)cc3)cc2c1 (centres undefined) | 1.04 | 1.53 | 1.47 | 1.15 | 0.36 | – | – | – | – | – | – | – |
| CCOC(=O)C1=C(C)NC2=C(C(=O)CCC2)C1c1cc(C(C)(C)C)c2oc(C(=O)c3ccc(OC)cc3)cc2c1 (centres undefined) | 1.14 | 1.14 | 1.17 | 1.77 | 0.29 | – | – | – | – | – | – | – |
